# Measured values collected from several papers.
# Compare with care: the assays were run in different laboratories.
# Target: Serine/threonine-protein kinase PLK1 (PLK1, Homo sapiens, UniProt P53350)
Structure (SMILES),test,test system,conditions,endpoint,result
Cc1cc(NC(=O)c2cccc3cc(-c4cccc5[nH]nc(N)c45)ccc23)ccc1F,"enzyme activity, inhibitor",,0.1 µM,activity vs control,92%
Cc1c(NC(=O)c2cc(C(N)=O)nc3cc(F)ccc23)c(C(F)(F)F)nn1Cc1ccc(C(C)(C)C)cc1,"cell-free assay, competition with immobilised ligand",,1 µM,remaining binding,99%
COc1cc(/C=C/C(=O)CC(=O)/C=C/c2ccc(O)c(OC)c2)ccc1O,"enzyme activity, inhibitor",,1 µM,activity vs control,75%
CC(C)(C)C(=O)c1sc(NC2CCCCC2)nc1N,"enzyme activity, inhibitor",,10 µM,remaining activity,93%
O=C(Nc1cccnn1)N1CC(C/C=C/c2cncc(Oc3ccc(C(F)(F)F)cn3)n2)C1,"cell-free assay, competition with immobilised ligand",,1 µM,remaining binding,87%
N#CCCc1ccc2c(c1)-c1[nH]c3ccc([N+](=O)[O-])cc3c1CC(=O)N2,cell-free assay,,0.5 µM,remaining signal,101%
CCN1CCN(Cc2ccc(NC(=O)c3ccc(C)c(Oc4ccnc5[nH]ccc45)c3)cc2C(F)(F)F)CC1,"target engagement in cells, inhibitor, chemoproteomics",Huh-7,10 µM,inhibition,-35%
CCN(CC)CCNC(=O)c1c(C)[nH]c(/C=C2\C(=O)Nc3ccc(F)cc32)c1C,cell-free assay,,0.5 µM,remaining signal,96.4%
Nc1ncnc2occ(-c3ccc(NC(=O)Nc4cc(C(F)(F)F)ccc4F)cc3)c12,"cell-free assay, inhibitor",,20 µM,remaining signal,100%
FC(F)c1nc2ccccc2n1-c1nc(N2CCOCC2)nc(N2CCOCC2)n1,"enzyme activity, inhibitor",,10 µM,remaining activity,75%
Cc1cnc(NC2CCOCC2)nc1-n1cnc(C(=O)NC(CN)c2cc(F)cc(Cl)c2)c1 (centres unmarked),"enzyme activity, inhibitor, radiometric",,1 µM,remaining activity,103%
CNCc1ccccc1-c1csc([C@@H](C)Nc2nc(C)nc3cc(OC)c(OC)cc23)c1,"cell-free assay, competition with immobilised ligand",,1 µM,remaining binding,80%
CCN(CC)c1ccc(C2=NNC(=O)CC2C)cc1[N+](=O)[O-] (centres unmarked),"enzyme activity, inhibitor",,10 µM,remaining activity,103%
FC(F)(F)Oc1cccc(-c2cnc3ccc(-c4ccncc4)nn23)c1,"enzyme activity, inhibitor, radiometric",,5 µM,activity vs control,98%
CN(c1ncccc1CNc1nc(Nc2ccc3c(c2)CC(=O)N3)ncc1C(F)(F)F)S(C)(=O)=O,"enzyme activity, inhibitor",,1 µM,inhibition,22.1%
Cc1ccc(NC(=O)c2ccc(C)c(C(F)(F)F)c2)cc1C#Cc1nn(C2CCC(O)CC2)c2ncnc(N)c12 (centres unmarked),cell-free assay,,10 µM,remaining signal,92%
COc1cc(Cl)c(C(=O)N[C@@H](CN[C@H]2CC[C@@H](N)CC2)Cc2ccc(C#N)cc2)cc1-c1ccc(CN[C@H](C)c2ccc(C)cc2)o1,"enzyme activity, inhibitor",,1 µM,remaining activity,94%
CS(=O)(=O)Nc1cccc(-c2csc(NC(=O)CSc3nc4nccnc4c(=O)n3CCc3ccccc3)n2)c1,"enzyme activity, inhibitor",,10 µM,inhibition,11%
CC(=O)C1=C(C)N(c2cccc(C(F)(F)F)c2)C(=O)N[C@@H]1c1ccc(C#N)nc1,"cell-free assay, competition with immobilised ligand",,1 µM,remaining binding,100%
COc1cc2ncnc(Nc3ccc(Oc4ccccc4)c(C)c3C)c2cc1OC,"enzyme activity, inhibitor",,1 µM,inhibition,-1%
COc1cc(Nc2cnc(C#N)c(O[C@H](C)CN(C)C)n2)ncc1-c1cnn(C)c1,"enzyme activity, inhibitor, radiometric",,1 µM,remaining activity,88%
Cc1[nH]c(/C=C2\C(=O)Nc3ccc(F)cc32)c(C)c1C(=O)N[C@H]1CCN(C(=O)N(C)C)C1,"enzyme activity, inhibitor",,0.1 µM,remaining activity,126%
Cc1cc(-n2nc(Cc3cc(F)cc(C(F)(F)F)c3)nc2C)ccc1C(N)=O,"cell-free assay, competition with immobilised ligand",,1 µM,remaining binding,100%
CC/C(=N\NC(=O)NCc1cccc(O)c1)c1ccc(O)c(C)c1O,"enzyme activity, inhibitor",,0.1 µM,inhibition,-2.6%
Nc1nc(Nc2ccccc2)sc1C(=O)c1c(F)cccc1F,"enzyme activity, inhibitor",,10 µM,remaining activity,86%
Cc1cc(NC(=O)c2cccc(S(F)(F)(F)(F)F)c2)cc(-n2ccn3nc(-c4cccnc4)cc23)c1,"cell-free assay, competition with immobilised ligand",,1 µM,remaining binding,95.3%
CN(C)C1CCN(CC#Cc2nn(C3CCCC3)c3nc(NCc4ccccc4)ncc23)C1 (centres unmarked),"enzyme activity, inhibitor, FRET",,0.1 µM,inhibition,-1%
O=C(Nc1cnn(-c2csc(C(=O)NC3COC3)c2)c1)Nc1ccccc1Cl,"enzyme activity, inhibitor",,5 µM,remaining activity,97%
CNC(=O)Nc1ccc2c(c1)CC[C@@]21OC(=O)N(CC(=O)N(Cc2ccc(F)cc2)[C@@H](C)C(F)(F)F)C1=O,"cell-free assay, competition with immobilised ligand",,1 µM,remaining binding,63%
O=C1NC(=O)c2cc(Nc3ccc(F)cc3)c(Nc3ccc(F)cc3)cc21,cell-free assay,,0.5 µM,remaining signal,99.9%
CN(c1ccnc(CNc2nc(Nc3ccc4c(c3)CC(=O)N4)ncc2C(F)(F)F)n1)S(C)(=O)=O,"cell-free assay, competition with immobilised ligand",,1 µM,remaining binding,7.6%
Cc1ccc(NC(=O)c2ccc(CN3CCN(C)CC3)cc2)cc1Nc1nc(-c2cccnc2)cs1,cell-free assay,,0.5 µM,remaining signal,101%
